This note sets out measurements from ChEMBL document CHEMBL1773023, “Potent and selective phosphopeptide mimetic prodrugs targeted to the Src homology 2 (SH2) domain of signal transducer and activator of transcription 3” (J Med Chem, 2011).

Assay [1] addresses T1, Signal transducer and activator of transcription 3 (Homo sapiens, UniProt P40763). Briefly: Inhibition of SH2 domain of Stat3 phosphorylation at Tyr705 in human HCC-827 cells at 5 uM after 24 hrs by Western blotting. It counts as cell-based. The essentials:
(§1)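 HCC-827 NSCLC cells treated with 5 μM prodrug and sampled over a time course from 10 min to 24 h; pStat3 by Western blot.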

Assay [2] concerns the target Focal adhesion kinase 1 (Homo sapiens) (UniProt Q05397). The assay can be described thus: Inhibition of constitutive FAK phosphorylation at Tyr861 in human MDA-MB-468 cells at 5 uM measured after 2 hrs by Western blotting.
Assay [3] in a line: Cytotoxicity against human NCI-H1819 cells assessed as cell growth inhibition at 5 to 10 uM after 72 hrs by MTT assay. The assay is classed as functional. The essentials: (§2)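 Cell lines with constitutive Stat3 phosphorylation (melanoma, NSCLC) exposed to prodrug at 5–10 μM. Percent growth inhibition recorded.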
The target in assay [4] is G1/S-specific cyclin-D1 (Homo sapiens) (UniProt P24385). The assay can be described thus: Inhibition of Cyclin D1 in human HCC-827 cells at 5 uM after up to 24 hrs by Western blotting. The assay is classed as cell-based.
Assay [5] is described as follows: Cytotoxicity against human H1299 cells assessed as cell growth inhibition at 5 to 10 uM after 72 hrs by MTT assay. The assay is classed as functional, NCI-H1299. The essentials:
as §2

The test system of assay [6] is MDA-MB-468. The assay can be described thus: Decrease of cyclin D1 gene expression in human MDA-MB-468 cells at 5 uM. It counts as functional, cell-based.
Assay [7] addresses Baculoviral IAP repeat-containing protein 5 (Homo sapiens) (UniProt O15392). Briefly: Inhibition of survivin in human HCC-827 cells at 5 uM after up to 48 hrs by Western blotting. It counts as cell-based.
Assay [8] concerns the target T1, Signal transducer and activator of transcription 3. Briefly: Inhibition of SH2 domain of Stat3 in human MDA-MB-468 cells assessed as reduction of phosphorylated Stat3 level in cell nucleus at 5 uM after 2 hrs by fluorescence immunohistochemical analysis. It counts as cell-based. The essentials: (§3)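 MDA-MB-468 cells on slides treated with 5 μM prodrug or DMSO for 2 h, fixed in 4% paraformaldehyde, permeabilized with 0.5% Triton X-100, blocked in 3% BSA, stained with anti-pTyr705 Stat3 and Alexa Fluor 594 secondary; confocal imaging at fixed microscope settings.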

The subject of assay [9] is MeWo. Briefly: Cytotoxicity against human MeWo cells assessed as cell growth inhibition at 5 to 10 uM after 72 hrs by MTT assay. It counts as functional. The essentials: as §2
Assay [10] has as its target T1, Signal transducer and activator of transcription 3. Briefly: Inhibition of constitutive SH2 domain of Stat3 phosphorylation at Tyr705 in human SKOV3-ip cells at 1 uM measured after 2 hrs by Western blotting.
Assay [11] concerns the target T2, Signal transducer and activator of transcription 1-alpha/beta (Homo sapiens) (UniProt P42224).
T2 sequence (whole entry): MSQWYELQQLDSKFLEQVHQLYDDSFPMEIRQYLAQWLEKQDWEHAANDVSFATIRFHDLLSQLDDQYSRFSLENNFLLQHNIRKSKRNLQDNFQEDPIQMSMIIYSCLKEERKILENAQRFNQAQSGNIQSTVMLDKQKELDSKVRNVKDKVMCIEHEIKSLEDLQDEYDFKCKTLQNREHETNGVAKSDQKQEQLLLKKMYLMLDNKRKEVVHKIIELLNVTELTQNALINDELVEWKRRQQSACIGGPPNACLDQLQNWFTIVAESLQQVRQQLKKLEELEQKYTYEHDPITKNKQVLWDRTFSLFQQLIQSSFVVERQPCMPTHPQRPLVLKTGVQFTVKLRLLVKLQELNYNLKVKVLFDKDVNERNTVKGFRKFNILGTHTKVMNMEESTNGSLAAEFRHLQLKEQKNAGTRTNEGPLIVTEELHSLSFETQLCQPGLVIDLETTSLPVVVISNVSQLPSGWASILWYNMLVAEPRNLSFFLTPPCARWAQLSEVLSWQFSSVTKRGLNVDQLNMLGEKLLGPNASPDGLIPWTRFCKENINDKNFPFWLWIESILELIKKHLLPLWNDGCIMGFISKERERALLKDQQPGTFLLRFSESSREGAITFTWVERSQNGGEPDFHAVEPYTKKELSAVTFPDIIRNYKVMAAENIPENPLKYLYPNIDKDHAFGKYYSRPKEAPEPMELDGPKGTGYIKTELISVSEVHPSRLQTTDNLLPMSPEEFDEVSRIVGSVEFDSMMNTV
The assay can be described thus: Inhibition of IFN-gamma-induced Stat1 phosphorylation at Tyr701 in human MDA-MB-468 cells at 5 uM treated 1.5 hrs before IFN-gamma challenge measured after 30 mins by Western blotting. It counts as cell-based. The essentials:
(§4)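 MDA-MB-468 cells exposed to rising prodrug concentrations for 1.5 h, then interferon γ 25 ng/mL for 30 min; Western blot for pTyr701 and total Stat1.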

Assay [12] has as its target T2, Signal transducer and activator of transcription 1-alpha/beta (Homo sapiens). Briefly: Inhibition of IFN-gamma-induced Stat1 phosphorylation at Tyr701 in human MDA-MB-468 cells treated 1.5 hrs before IFN-gamma challenge measured after 30 mins by Western blotting. It counts as cell-based. The essentials:
as §4

Assay [13] concerns the target T1, Signal transducer and activator of transcription 3. The assay can be described thus: Inhibition of SH2 domain of Stat3 phosphorylation at Tyr705 in human HCC-827 cells at 5 uM after 4 hrs by Western blotting. The assay is classed as cell-based. The essentials:
as §1

Assay [14] relates to MDA-MB-468. Briefly: Decrease of Bcl-xl gene expression in human MDA-MB-468 cells at 5 uM. It counts as functional, cell-based.
Assay [15] concerns the target T1, Signal transducer and activator of transcription 3. Briefly: Inhibition of SH2 domain of Stat3 constitutive phosphorylation at Tyr705 in human MDA-MB-468 cells at 5 uM after 2 hrs by fluorescence immunohistochemical analysis. The assay is classed as cell-based. The essentials: as §3
Assay [16] shares this target. The assay can be described thus: Inhibition of IL6-induced SH2 domain of Stat3 phosphorylation at Tyr705 in human MeWo cells up to 10 uM treated 1.5 hrs before IL6 challenge measured after 30 mins by Western blotting. It counts as cell-based. The essentials:
(§5)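 Hey, MeWo and A375 cells (3×10^5/well, RPMI1640, overnight, fresh medium) given increasing prodrug concentrations for 2 h, with IL-6 10 ng/mL during the final 30 min; pStat3 and total Stat3 by Western blot.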

The nature of assay [17]: Cytotoxicity against human HCC827 cells after 72 hrs by SRB assay. The assay is classed as functional, cell-based. Particulars: HCC827, 72 h. The essentials: (§6)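 Cancer cell lines (MCF-7, SKOV3-ip, HCC-827) dosed daily with prodrug for three days; viability by SRB assay.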
In assay [18] the test system is A-375. The assay can be described thus: Cytotoxicity against human A375 cells assessed as cell growth inhibition at 5 to 10 uM after 72 hrs by MTT assay. It counts as functional. The essentials:
as §2

The test system of assay [19] is A549. Briefly: Cytotoxicity against human A549 cells assessed as cell growth inhibition at 5 to 10 uM after 72 hrs by MTT assay. It counts as functional. The essentials: as §2
For assay [20], the system named is MCF7. The assay can be described thus: Cytotoxicity against human MCF7 cells after 72 hrs by SRB assay. The settings on record: MCF7, 72 h. The assay is classed as functional, cell-based. The essentials:
as §6

Assay [21] has as its target T1, Signal transducer and activator of transcription 3. The assay can be described thus: Inhibition of IL6-induced SH2 domain of Stat3 phosphorylation at Tyr705 in human A375 cells up to 10 uM treated 1.5 hrs before IL6 challenge measured after 30 mins by Western blotting. Particulars: A-375. The assay is classed as cell-based. The essentials: as §5
The target is the same in assay [22]. Briefly: Inhibition of SH2 domain of Stat3 phosphorylation at Tyr705 in human SKOV3-ip cells up to 10 uM by Western blotting.

Activity calls are given as the source filed them. No cut-off for these calls is given here.

T1 sequence (P40763 whole entry, the tested form may be a part): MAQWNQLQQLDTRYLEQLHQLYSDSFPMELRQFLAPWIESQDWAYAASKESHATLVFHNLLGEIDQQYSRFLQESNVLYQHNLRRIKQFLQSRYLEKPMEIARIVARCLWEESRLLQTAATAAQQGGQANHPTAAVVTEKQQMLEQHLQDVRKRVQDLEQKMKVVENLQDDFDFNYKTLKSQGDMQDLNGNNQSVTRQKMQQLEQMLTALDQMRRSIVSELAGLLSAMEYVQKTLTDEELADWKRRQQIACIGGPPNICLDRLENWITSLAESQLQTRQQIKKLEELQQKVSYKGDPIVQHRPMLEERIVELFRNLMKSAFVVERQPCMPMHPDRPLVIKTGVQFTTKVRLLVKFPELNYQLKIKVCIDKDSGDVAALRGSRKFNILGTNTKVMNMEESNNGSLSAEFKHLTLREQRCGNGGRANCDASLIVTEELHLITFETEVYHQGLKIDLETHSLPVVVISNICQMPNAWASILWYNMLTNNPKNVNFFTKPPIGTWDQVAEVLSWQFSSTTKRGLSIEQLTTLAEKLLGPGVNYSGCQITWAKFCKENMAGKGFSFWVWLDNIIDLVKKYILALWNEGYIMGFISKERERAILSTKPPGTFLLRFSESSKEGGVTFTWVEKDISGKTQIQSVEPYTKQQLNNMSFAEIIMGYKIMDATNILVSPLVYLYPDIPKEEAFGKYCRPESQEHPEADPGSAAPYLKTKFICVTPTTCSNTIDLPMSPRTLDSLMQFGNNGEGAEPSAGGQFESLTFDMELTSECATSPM
Baculoviral IAP repeat-containing protein 5 (Homo sapiens), sequence (O15392 whole entry, the tested form may be a part): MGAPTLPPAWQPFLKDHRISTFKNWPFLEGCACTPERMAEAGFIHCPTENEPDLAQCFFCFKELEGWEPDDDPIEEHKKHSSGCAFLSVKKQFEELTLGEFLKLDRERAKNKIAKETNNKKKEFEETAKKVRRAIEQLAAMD
Focal adhesion kinase 1 (Homo sapiens), sequence (Q05397 2-1052 limits assumed): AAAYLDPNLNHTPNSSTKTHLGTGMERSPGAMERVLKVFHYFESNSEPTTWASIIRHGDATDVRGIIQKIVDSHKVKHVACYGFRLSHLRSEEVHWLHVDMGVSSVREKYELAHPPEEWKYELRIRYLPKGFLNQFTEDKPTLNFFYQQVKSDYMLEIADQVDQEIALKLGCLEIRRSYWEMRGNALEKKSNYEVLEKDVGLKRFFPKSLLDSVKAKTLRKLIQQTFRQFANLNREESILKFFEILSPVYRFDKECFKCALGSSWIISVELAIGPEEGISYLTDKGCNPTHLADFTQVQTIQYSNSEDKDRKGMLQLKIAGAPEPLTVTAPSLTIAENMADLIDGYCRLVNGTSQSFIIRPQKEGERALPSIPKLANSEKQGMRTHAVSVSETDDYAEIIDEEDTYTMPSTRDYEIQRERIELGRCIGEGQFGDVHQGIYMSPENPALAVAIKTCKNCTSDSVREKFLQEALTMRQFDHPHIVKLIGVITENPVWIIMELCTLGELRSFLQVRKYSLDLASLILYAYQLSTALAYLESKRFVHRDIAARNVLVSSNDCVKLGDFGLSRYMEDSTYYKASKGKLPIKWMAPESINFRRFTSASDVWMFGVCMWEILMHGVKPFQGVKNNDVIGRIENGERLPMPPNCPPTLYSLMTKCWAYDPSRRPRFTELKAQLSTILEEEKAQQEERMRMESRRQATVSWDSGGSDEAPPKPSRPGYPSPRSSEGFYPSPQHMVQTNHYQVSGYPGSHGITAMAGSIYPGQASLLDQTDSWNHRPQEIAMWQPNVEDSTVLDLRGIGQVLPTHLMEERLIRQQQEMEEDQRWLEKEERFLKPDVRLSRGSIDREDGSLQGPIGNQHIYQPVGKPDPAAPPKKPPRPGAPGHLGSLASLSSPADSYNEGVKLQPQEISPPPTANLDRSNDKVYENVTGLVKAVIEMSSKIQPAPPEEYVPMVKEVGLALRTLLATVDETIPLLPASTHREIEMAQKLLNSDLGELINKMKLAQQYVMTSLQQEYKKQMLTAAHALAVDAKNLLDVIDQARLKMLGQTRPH
G1/S-specific cyclin-D1 (Homo sapiens), sequence (P24385 whole entry): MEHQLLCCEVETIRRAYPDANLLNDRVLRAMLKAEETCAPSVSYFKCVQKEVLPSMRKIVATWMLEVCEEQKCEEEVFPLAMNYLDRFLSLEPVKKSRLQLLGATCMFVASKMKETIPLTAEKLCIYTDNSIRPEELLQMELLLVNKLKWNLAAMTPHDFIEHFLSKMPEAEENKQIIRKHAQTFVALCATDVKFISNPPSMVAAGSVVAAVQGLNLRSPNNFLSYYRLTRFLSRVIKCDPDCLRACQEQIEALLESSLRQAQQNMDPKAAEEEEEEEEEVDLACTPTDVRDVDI

Consider `C/C(=C\C(=O)N[C@H]1CCc2cccc3c2N(C1=O)[C@H](C(=O)N[C@H](C)CCC(N)=O)C3)c1ccc(C(F)(F)P(=O)(OCOC(=O)C(C)(C)C)OCOC(=O)C(C)(C)C)cc1`, for which the inhibition entry in assay [1], in [7], in [8], in assay [10], in assay [11] and in assay [13] was “Active” throughout. The inhibition entry in assay [15], in [16], in assay [21] and in assay [22] was “Active” in each case. The inhibition result in [2] and in assay [4] was “inactive” throughout. For the same compound, the “growth inhibition (GI)” value in [3], in [5], in assay [9], in assay [18] and in assay [19] was less than 20% each time. Also, the result in assay [6] and in [14] was inactive. Further, the inhibition result in [12] was “Dose-dependent effect”. The IC50 in assay [17] and in assay [20] was greater than 30 µM each time.
